Here are results for one compound from paper PMC2932756 (Chemico-biological interactions, 2010).

Series [1] concerns the target T1, horseradish peroxidase (HRP) (Armoracia rusticana, UniProt P00433).
T1 sequence (P00433 31-338 limits assumed): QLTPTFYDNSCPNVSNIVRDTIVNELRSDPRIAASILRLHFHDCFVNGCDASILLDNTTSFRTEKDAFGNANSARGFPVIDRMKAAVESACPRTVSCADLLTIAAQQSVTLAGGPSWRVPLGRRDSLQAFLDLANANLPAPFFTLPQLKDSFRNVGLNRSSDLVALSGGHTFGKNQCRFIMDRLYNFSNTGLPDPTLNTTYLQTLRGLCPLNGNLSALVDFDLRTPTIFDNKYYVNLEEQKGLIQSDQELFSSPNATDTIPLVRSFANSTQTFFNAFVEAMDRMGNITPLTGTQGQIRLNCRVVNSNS
The series can be described thus: Rate of AA and NADH oxidation by HRP/H2O2. It counts as biochemical.

The next series has as its system B16-F0 melanoma cells. The series can be described thus: MTT cell viability assay, B16-F0. It counts as cell-based, murine. Particulars: CAPE 15 μM, 48 h. The method, boiled down: (§1)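 24-well plates, 40,000 cells/well (SK-MEL-5 4,000/well) in 400 μL medium with 10% FBS, 24 h adhesion. Media: MEM Alpha for SK-MEL-5, MeWo and C32; DMEM for B16-F0 and B16-F10; McCoy's 5A for Saos-2; Leibovitz's L-15 for SW-620; RPMI for PC-3. Test compound 15 μM for 48 h; MTT 4 h, DMSO solubilisation for 2 h in the dark, A570. Viability relative to each line's untreated control.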
A general note: Tetrazolium assays rely on reduction of a dye to a coloured formazan, in cell work by metabolically active cells.

A further series relates to SK-MEL-5 melanoma cells. Nature of the series: MTT cell viability assay, SK-MEL-5. The format is cell-based, human. The conditions noted are these: CAPE 15 μM, 48 h. Summed up: as §1
For the next series, the system named is SK-MEL-28 melanoma cells. The series can be described thus: MTT assay using biochemical modulators in SK-MEL-28 melanoma cells. It counts as cell-based, human. Particulars: 48 h. Summed up: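 SK-MEL-28 cells in MEM Alpha with 10% FBS, 40,000/well in 24-well plates, 24 h to adhere. DMSO-dissolved modulators (1-bromoheptane 75 μM, dicoumarol 10 μM, cyclosporin A 15 μM, trifluoperazine 15 μM) added 20 min before test compound. Viability by MTT 48 h after compound addition: 4 h with dye, DMSO solubilisation for 2 h in the dark, A570.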

For series [2], the system named is melanocytic SK-MEL-28 melanoma cells. Nature of the series: Reactive oxygen species. It counts as cell-based, human. The method, boiled down:
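Cells seeded at 40,000/well in black 96-well plates, 24 h at 37 °C. Medium replaced with 2′,7′-dichlorofluorescein diacetate, then test compound added; fluorescence read from the moment of addition (ex 485, em 535 nm). In SK-MEL-28 only: dicoumarol 10 μM, 1-bromoheptane 75 μM, cyclosporin A 15 μM or trifluoperazine 15 μM included. Six replicates averaged.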

Series [3] has as its system SV40 transformed keratinocytes. Particulars: read-out: IC50, inhibition of proliferation; 48 h; cited from earlier work.

The structures appear in SMILES notation.

The cell viability is a read-out of living cells in per cent, often relative to untreated cells. A high value points to less harm to the cells. As to `O=C(/C=C/c1ccc(O)c(O)c1)OCCc1ccccc1` [CAPE, Caffeic Acid Phenylethyl Ester], in series [1] (HRP 2 μM, H2O2 100 μM), the “Rate of NADH oxidation by HRP/H2O2” value is 867 μM (AA and NADH depletion)/CAPE (μM)/HRP (μM)/min. Moreover, in series [1] (with GSH), the “Rate of AA oxidation by HRP/H2O2 in the presence of GSH” value is listed as 10 μM GSH depletion/CAPE (μM)/HRP (μM)/min and the “Rate of NADH oxidation by HRP/H2O2 in the presence of GSH” value was 5 μM GSH depletion/CAPE (μM)/HRP (μM)/min. For the same compound, the cell viability with B16-F0 melanoma cells turned out to be 58±6%. In the series with SK-MEL-5 melanoma cells, this compound showed a cell viability of 57±3%. The “increase of CAPE toxicity by 1-bromoheptane (BH)” value in the series on SK-MEL-28 melanoma cells (CAPE 7.5 μM + BH 75 μM) was 26%. Besides, in the series on SK-MEL-28 melanoma cells (CAPE 7.5 μM + dicoumarol 10 μM), the “enhancement of CAPE toxicity by dicoumarol” value amounted to 39%. For the same compound, in the series with SK-MEL-28 melanoma cells (CAPE 30 μM), the “viability, CAPE incubated alone” value was found to be 23±2%. Besides, the “ROS formation, CAPE + BH” value in series [2] (BH 75 μM) was 11±2 fold. Moreover, the “ROS formation, CAPE + TF” value in series [2] (CAPE 15 μM + TF 15 μM, 40 min) worked out at 5±1 fold. For the same compound, the “ROS formation, CAPE alone” value in series [2] (CAPE 15 μM, 40 min) came out at 8±1 fold. For the same compound, the ROS formation entry in series [2] (CAPE 15-300 μM, various time points) was “concentration- and time-dependent escalation in ROS formation”. Further, the “ROS formation, CAPE + CS” value in series [2] (CS 15 μM) was determined as 4±1 fold. For the same compound, in series [2] (DC 10 μM), the “ROS formation, CAPE + DC” value is reported as 12±2 fold. Further, the IC50 in series [3] was 7 µM.
